Results taken from ChEMBL document CHEMBL1944523, “Benzimidazolones: a new class of selective peroxisome proliferator-activated receptor γ (PPARγ) modulators” (J Med Chem, 2011).
Calls of active or inactive are those of the source. The rule behind the calls is not given here.

How the values were obtained:
[1] = molecular target: T1, Cytochrome P450 2C8 (Homo sapiens, UniProt P10632); assay: Inhibition of CYP2C8; type: ADME
T1 sequence (P10632 whole entry): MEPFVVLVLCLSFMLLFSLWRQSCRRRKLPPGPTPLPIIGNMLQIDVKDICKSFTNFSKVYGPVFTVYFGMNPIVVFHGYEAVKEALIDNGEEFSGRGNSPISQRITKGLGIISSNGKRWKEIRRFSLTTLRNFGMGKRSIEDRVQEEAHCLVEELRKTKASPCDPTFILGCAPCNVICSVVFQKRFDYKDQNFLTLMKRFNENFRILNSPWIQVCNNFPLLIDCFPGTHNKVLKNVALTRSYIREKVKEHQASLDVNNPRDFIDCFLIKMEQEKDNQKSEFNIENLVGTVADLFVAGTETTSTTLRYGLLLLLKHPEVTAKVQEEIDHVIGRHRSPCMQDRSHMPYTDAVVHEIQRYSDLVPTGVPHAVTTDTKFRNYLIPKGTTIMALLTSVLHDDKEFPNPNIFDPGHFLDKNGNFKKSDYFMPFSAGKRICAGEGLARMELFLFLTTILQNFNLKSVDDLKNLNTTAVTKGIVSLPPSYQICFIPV

[2] = system: Mus musculus; assay: Antidiabetic activity in db/db C57BLKS/J-m +/+ Leprdb mouse assessed as reduction of glucose level at 3 mg/kg, po qd for 10 days measured on 11 relative to control; type: functional; set-up: scale not given: the % may be the effect or the level left
How it was run: (§1)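 Male db/db (C57BLKS/J-m +/+Leprdb) mice, 12−13 weeks old, seven per group, chow and water freely available; once-daily oral gavage in 0.25% methylcellulose vehicle for 11 days. Tail blood drawn just before next dose on days 0, 4, 7 and 11 for plasma glucose. Value is percent correction versus vehicle control; mean of n = 7; rosiglitazone 10 mpk positive control.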

[3] = molecular target: Cytochrome P450 2D6 (Homo sapiens, UniProt P10635); assay: Inhibition of CYP2D6; type: ADME
[4] = system: Mus musculus; assay: Antidiabetic activity in db/db C57BLKS/J-m +/+ Leprdb mouse assessed as reduction of glucose level at 10 mg/kg, po qd for 10 days measured on 11 relative to control; type: functional; set-up: scale not given: the % may be the effect or the level left; how it was run: as §1
[5] = molecular target: Cytochrome P450 2C9 (Homo sapiens, UniProt P11712); assay: Inhibition of CYP2C9; type: ADME
[6] = Oral bioavailability in rat at 2 mg/kg by LC-MS/MS analysis; type: ADME, organism-based; settings: in vivo
How it was run: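 Rat pharmacokinetics: 2 mpk oral in 5% methylcellulose, 0.5 mpk iv in ethanol/PEG400/water (1/4/5). Blood sampled at set intervals; plasma acidified with 0.5 M formate buffer pH 3.0, acetonitrile-precipitated, quantified by LC−MS−MS against spiked control-plasma calibration curves.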

[7] = system: Mus musculus; assay: Toxicity in db/db C57BLKS/J-m +/+ Leprdb mouse assessed as increase in water content of epididymal fat pad at 10 to 30 mg/kg, po qd for 10 days measured on day 11 by vaccum drying method; type: organism-based; set-up: dose 10-30 mg/kg, route oral; settings: in vivo, 240 h
How it was run: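 Male db/db mice, seven per group, gavaged daily in 0.25% methylcellulose; after day 11 dosing epididymal fat pads excised, weighed, vacuum centrifugal-dried over 24 h, reweighed to give water content; mean of seven determinations.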

[8] = system: COS-1; assay: Binding affinity to human PPARgamma LBD Y473A mutant expressed in COS1 cells co-expressing GAL4 by scintillation proximity assay; type: cell-based
[9] = system: Rattus norvegicus; assay: Toxicity in obese insulin resistant Zucker fa/fa rat assessed as increase in heart weight at >= 10 mg/kg; type: organism-based; set-up: dose 10 mg/kg; settings: in vivo
[10] = system: Rattus norvegicus; assay: Antidiabetic activity in obese insulin resistant Zucker fa/fa rat assessed as decrease in triglyceride level in plasma at 0.1 to 100 mg/kg qd for 7 days; type: functional, organism-based
How it was run: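 Obese insulin-resistant Zucker fa/fa rats (n = 8) dosed daily for 7 days with vehicle or compound. Tail-nick blood taken 1 day before dosing and 1 day after the seventh dose; plasma insulin by rat insulin RIA, free fatty acids and triglyceride by enzymatic kits per manufacturer instructions.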

[11] = system: Mus musculus; assay: Antidiabetic activity in db/db C57BLKS/J-m +/+ Leprdb mouse assessed as reduction of glucose level at 20 mg/kg, po qd for 10 days measured on 11 relative to control; type: functional; set-up: scale not given: the % may be the effect or the level left; how it was run: as §1
[12] = AUC in db/db C57BLKS/J-m +/+ Leprdb mouse at 30 mg/kg, po qd for 10 days measured on day 11; type: ADME, organism-based; set-up: dose 30 mg/kg, route oral; settings: plasma
How it was run: (§2)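 Male db/db (C57BLKS/J-m +/+Leprdb) mice aged 12−13 weeks, seven per group, gavaged once daily with compound in 0.25% methylcellulose vehicle. Total compound exposure measured at study end: plasma acidified with 0.5 M formate buffer pH 3.0, protein precipitated with acetonitrile, quantified by LC−MS−MS against calibration curves in control plasma.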

[13] = AUC in db/db C57BLKS/J-m +/+ Leprdb mouse at 3 mg/kg, po qd for 10 days measured on day 11; type: ADME, organism-based; set-up: dose 3 mg/kg, route oral; settings: plasma; how it was run: as §2
[14] = Drug uptake in db/db C57BLKS/J-m +/+ Leprdb mouse at 10 mg/kg, po qd for 10 days measured in day 11 by LC-MS/MS analysis; type: ADME, organism-based; set-up: dose 10 mg/kg, route oral; settings: in vivo; how it was run: as §2
[15] = molecular target: T2, Peroxisome proliferator-activated receptor alpha (Homo sapiens, UniProt Q07869); assay: Binding affinity to human PPARalpha expressed in COS-1 by scintillation proximity assay
T2 sequence (Q07869 whole entry): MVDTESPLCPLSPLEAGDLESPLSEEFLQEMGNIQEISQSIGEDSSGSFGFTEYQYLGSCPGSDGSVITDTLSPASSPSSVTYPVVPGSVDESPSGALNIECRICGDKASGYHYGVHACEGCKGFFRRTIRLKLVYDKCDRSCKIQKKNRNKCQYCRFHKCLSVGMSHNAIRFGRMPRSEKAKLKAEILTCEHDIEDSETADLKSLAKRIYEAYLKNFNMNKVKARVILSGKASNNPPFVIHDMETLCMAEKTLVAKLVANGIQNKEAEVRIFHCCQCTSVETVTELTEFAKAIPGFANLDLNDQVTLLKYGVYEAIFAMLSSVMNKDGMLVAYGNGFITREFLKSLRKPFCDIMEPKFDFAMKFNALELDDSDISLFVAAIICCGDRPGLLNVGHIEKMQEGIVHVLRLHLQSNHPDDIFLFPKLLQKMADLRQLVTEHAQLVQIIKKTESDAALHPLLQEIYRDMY
How it was run: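 Scintillation proximity binding assay on PPAR receptors giving IC50; mean of three determinations.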

[16] = Inhibition of Ikr channel up to 10 uM
[17] = Inhibition of serine/threonine-protein kinase
[18] = system: Rattus norvegicus; assay: Antidiabetic activity in obese insulin resistant Zucker fa/fa rat assessed as decrease in insulin level in plasma administered qd for 7 days

Chain of Cytochrome P450 2D6 (P10635 whole entry): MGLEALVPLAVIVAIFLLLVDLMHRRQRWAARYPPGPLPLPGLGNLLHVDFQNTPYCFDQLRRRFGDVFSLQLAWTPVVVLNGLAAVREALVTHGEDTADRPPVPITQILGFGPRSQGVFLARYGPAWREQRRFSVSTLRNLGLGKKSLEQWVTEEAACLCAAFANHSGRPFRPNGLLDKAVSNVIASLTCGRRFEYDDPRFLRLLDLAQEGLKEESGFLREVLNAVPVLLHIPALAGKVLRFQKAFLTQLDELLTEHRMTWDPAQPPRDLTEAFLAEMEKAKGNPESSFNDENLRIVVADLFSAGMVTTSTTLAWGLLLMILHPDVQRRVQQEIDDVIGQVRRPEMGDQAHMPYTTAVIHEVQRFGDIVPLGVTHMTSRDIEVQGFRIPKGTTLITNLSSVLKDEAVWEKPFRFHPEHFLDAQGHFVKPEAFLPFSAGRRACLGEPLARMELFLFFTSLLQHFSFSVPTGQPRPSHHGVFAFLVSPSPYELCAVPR
Chain of Cytochrome P450 2C9 (P11712 whole entry): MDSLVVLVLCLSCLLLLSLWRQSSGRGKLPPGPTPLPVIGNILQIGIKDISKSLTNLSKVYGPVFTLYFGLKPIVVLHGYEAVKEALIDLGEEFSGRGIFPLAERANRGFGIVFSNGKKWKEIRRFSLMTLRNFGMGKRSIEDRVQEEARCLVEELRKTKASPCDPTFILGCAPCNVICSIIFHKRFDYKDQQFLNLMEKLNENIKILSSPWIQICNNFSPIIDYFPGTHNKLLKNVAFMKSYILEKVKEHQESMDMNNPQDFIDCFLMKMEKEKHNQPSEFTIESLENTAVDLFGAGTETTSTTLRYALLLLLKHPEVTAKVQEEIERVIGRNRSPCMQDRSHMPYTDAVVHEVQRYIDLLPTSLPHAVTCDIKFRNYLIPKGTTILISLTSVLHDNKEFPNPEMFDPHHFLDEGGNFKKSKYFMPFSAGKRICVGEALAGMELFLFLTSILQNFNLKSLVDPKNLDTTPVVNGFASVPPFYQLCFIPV

COc1ccc2c(-n3c(=O)n(Cc4cccc([C@@]5(C)OC(=O)NC5=O)c4)c4ccccc43)noc2c1
IC50 [1]: 10 µM
Activity [2]: 49%
IC50 [3]: 91 µM
Activity [4]: 74%
IC50 [5]: 2 µM
bioavailability [6]: 87%
Activity [7]: Non-toxic
Activity [8]: Active
Activity [9]: Non-toxic
Activity [10]: Active
Activity [11]: 77%
AUC at 240 h [12]: 450 µM·h
AUC at 240 h [13]: 70 µM·h
AUC at 240 h [14]: 159 µM·h
IC50 [15]: > 50 µM
inhibition [16]: inactive
INH [17]: 0.951 µM
ED50 [18]: 281 µM·h
